In ChEMBL document CHEMBL5338796, “Discovery of a Selective and Orally Bioavailable FGFR2 Degrader for Treating Gastric Cancer” (J Med Chem, 2023):
Calls of active or inactive are those of the source. No cut-off for these calls is given here.

Assays:
SNU-16 = assay: Antitumor activity against human SNU-16 cells xenografted in BALB/c nude mouse assessed as reduction in PLCgamma phosphorylation in tumor at 20 mg/kg, po measured at 4 hrs; format: functional, organism-based
Outline: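 Female BALB/c nude mice, 5 weeks old (20–22 g), s.c. right-flank SNU-16 implants, randomized by body weight into groups (n = 5) once tumours reached 50–100 mm3. Dosing 20 mg/kg/day intragastric in 0.5% CMC-Na for 15 d; vehicle controls. Tumour width and length measured every 2 days; tumours harvested 4 h after last dose and lysates immunoblotted for pFGFR, FGFR2, pPLCγ, pErk.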

[1] = target: T1, Protein cereblon/Fibroblast growth factor receptor 2 (Homo sapiens, UniProt P21802+Q96SW2); assay: PROTAC activity at CRBN/FGFR2 in human KATO III stomach cancer cell line assessed as FGFR2 degradation by measuring FGFR2 expression level measured for 6 hrs by Western blotting analysis; format: cell-based
Outline: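 KATO III cells treated 6 h across 0.5–10,000 nM (DMSO stock, final DMSO below 0.5%); FGFR2 immunoblotted, quantified as FGFR2/β-actin ratio normalized to DMSO-treated cells, three independent biological experiments; DC50 and Dmax derived from the curve.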

[2] = target: T1, Protein cereblon/Fibroblast growth factor receptor 2; assay: PROTAC activity at CRBN/FGFR2 in human KATO III stomach cancer cell line assessed as FGFR2 degradation by measuring maximum efficacy at 0.5 to 10000 nM measured for 6 hrs by Western blotting analysis relative to control; format: cell-based; conditions: dose 0.5-10000 nM
Outline: (§1)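 KATO III cells treated for 6 h at the stated concentrations, added from 10 mM DMSO stocks (final DMSO below 0.5%). Cells were washed with PBS and lysed in 2× loading buffer, then run on SDS-PAGE and blotted to PVDF. Anti-FGFR2 was applied overnight at 4 °C, with ECL detection. FGFR2 was expressed as FGFR2/β-actin, normalized to DMSO-treated cells, from three independent biological experiments.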

[3] = target: T1, Protein cereblon/Fibroblast growth factor receptor 2; assay: PROTAC activity at CRBN/FGFR2 in human KATO III stomach cancer cell line at 100 nM measured for 6 hrs by Western blot analysis relative to control; format: cell-based; outline: as §1
[4] = target: Fibroblast growth factor receptor (Homo sapiens) (UniProt P22607+P11362+P22455+P21802); assay: Induction of FGFR degradation in human KATO III stomach cancer cell line assessed as reduction in FRS2 phosphorylation at 50 nM measured for 6 hrs; format: cell-based
Sequence of Fibroblast growth factor receptor (Homo sapiens) (P11362 whole entry, looked up): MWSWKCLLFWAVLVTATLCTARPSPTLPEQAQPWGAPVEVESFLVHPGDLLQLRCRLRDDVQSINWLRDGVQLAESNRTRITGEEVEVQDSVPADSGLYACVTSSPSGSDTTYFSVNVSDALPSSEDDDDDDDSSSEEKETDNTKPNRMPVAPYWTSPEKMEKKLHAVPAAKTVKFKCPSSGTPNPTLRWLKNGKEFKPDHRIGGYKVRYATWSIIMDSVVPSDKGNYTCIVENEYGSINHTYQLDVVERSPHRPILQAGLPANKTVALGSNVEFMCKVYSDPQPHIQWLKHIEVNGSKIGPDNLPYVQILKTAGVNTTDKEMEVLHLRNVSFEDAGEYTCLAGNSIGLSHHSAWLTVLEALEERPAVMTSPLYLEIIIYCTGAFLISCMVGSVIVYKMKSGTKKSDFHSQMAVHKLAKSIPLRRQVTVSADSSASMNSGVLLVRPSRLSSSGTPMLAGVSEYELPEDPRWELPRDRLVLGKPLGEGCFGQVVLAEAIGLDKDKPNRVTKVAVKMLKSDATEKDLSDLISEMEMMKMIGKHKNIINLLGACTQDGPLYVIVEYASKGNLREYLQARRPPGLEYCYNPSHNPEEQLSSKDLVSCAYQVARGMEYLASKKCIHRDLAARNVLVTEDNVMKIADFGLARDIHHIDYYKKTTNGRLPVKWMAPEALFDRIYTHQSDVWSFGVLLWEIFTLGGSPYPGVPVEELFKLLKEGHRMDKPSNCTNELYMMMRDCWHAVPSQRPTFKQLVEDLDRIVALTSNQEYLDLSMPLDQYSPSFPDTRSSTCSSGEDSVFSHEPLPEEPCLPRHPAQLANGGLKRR
Sequence of Fibroblast growth factor receptor (Homo sapiens) (P21802 whole entry, looked up): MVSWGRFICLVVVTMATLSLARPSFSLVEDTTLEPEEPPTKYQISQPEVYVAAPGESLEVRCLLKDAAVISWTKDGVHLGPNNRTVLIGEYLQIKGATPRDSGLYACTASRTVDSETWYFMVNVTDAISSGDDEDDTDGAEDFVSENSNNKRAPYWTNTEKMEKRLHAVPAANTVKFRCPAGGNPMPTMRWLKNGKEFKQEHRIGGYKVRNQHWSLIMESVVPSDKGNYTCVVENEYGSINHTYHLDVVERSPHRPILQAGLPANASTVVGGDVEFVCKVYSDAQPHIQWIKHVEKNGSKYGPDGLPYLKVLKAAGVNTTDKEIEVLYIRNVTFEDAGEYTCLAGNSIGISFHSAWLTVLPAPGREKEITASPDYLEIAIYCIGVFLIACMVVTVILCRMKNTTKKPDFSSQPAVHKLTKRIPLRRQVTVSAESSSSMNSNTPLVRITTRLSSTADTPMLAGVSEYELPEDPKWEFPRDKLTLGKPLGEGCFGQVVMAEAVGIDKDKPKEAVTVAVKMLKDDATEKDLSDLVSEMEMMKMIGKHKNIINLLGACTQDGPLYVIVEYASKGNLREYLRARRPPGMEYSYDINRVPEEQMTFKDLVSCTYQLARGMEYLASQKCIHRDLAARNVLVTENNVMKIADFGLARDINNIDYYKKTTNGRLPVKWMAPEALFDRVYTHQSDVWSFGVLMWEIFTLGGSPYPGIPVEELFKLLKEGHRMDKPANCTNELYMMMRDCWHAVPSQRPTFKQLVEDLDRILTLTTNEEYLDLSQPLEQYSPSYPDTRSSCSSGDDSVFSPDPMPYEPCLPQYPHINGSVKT
Sequence of Fibroblast growth factor receptor (Homo sapiens) (P22455 whole entry, looked up): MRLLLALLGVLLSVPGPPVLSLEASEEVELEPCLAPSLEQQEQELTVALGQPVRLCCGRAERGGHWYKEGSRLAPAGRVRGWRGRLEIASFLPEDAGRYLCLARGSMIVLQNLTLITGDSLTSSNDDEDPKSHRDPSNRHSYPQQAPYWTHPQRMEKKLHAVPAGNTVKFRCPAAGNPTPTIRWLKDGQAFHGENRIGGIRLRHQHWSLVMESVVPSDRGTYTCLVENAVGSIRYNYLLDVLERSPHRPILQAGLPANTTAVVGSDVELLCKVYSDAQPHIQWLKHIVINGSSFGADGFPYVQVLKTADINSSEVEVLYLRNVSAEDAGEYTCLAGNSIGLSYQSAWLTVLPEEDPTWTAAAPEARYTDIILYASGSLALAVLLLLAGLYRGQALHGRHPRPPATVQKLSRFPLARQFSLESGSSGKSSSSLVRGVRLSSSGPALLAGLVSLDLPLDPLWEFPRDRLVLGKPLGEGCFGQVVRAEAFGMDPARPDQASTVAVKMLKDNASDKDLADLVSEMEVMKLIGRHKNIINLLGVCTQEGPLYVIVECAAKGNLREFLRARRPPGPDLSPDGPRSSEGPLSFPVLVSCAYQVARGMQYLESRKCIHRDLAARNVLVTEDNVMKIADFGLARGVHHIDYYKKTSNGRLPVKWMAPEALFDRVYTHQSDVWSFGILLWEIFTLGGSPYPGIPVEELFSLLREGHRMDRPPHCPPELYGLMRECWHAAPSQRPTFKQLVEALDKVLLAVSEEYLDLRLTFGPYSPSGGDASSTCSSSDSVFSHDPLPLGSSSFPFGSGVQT
Sequence of Fibroblast growth factor receptor (Homo sapiens) (P22607 whole entry, looked up): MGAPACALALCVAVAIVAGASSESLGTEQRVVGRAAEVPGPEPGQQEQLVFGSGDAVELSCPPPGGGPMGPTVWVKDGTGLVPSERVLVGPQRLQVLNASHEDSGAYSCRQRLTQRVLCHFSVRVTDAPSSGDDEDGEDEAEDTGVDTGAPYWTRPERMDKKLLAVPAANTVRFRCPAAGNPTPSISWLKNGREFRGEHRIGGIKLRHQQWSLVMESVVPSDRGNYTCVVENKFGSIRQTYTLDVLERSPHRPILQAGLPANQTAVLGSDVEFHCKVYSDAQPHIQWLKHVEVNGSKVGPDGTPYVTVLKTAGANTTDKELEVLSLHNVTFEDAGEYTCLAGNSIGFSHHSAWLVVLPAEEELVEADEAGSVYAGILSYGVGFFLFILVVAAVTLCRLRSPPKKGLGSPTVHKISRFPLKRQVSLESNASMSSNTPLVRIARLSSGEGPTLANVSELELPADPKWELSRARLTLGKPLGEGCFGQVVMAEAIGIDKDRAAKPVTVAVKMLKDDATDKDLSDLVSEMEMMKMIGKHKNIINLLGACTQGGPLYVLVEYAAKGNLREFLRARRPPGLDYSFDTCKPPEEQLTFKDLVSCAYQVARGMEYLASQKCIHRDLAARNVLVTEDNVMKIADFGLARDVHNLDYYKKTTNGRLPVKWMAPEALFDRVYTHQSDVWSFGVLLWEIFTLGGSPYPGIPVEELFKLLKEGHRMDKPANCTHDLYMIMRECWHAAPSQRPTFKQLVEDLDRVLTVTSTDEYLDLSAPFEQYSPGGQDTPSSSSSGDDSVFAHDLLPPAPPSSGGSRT
Outline: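 KATO III cells incubated 6 h with 50 nM compound, then stimulated with FGF1 for 10 min; pFGFR, pPLCγ1 (Tyr783) and pFRS2α immunoblotted.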

NCI-H716 = assay: Antiproliferative activity against human NCI-H716 cells assessed as reduction in cell viability measured for 72 hrs by celltiter-glo reagent based assay; format: functional; conditions: NCI-H716, 72 h
Outline: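 Cancer lines KATO III, SNU16, NCI-H716, NCI-H1975, MV-4-11 and HEK293T treated 72 h; antiproliferative IC50 given as mean ± s.d. from three independent biological experiments.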

[5] = Half life in Sprague-Dawley rat at 3 mg/kg, iv measured at 0.083 to 24 hrs by LC-MS/MS analysis; format: ADME, organism-based; conditions: in vivo, time 0.083-24 hrs
Outline: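 Male Sprague Dawley rats, single dose i.v. 3 mg/kg or p.o. 20 mg/kg in 10% Solutol, 85% (10% HP-β-CD in saline), 5% DMSO, pH adjusted to 9–10.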

[6] = Toxicity in ICR mouse assessed as change in lung weight at 20 mg/kg, po measured for 30 days; format: organism-based; conditions: in vivo, 720 h, time 30 day
Outline: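 ICR mice (n = 6) were dosed orally at 20 mg/kg/day for 30 days, alongside vehicle-treated controls. Mortality and clinical signs were checked daily. At the end, body and organ weights were recorded. Heart, liver, spleen, lung and kidney were examined by hematoxylin and eosin staining.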

[7] = Clearance in mice at 3 mg/kg, iv measured at 0.083 to 24 hrs by LC-MS/MS analysis; conditions: mouse, in vivo
[8] = Oral bioavailability in mice at 20 mg/kg measured at 0.25 to 24 hrs by LC-MS/MS analysis; conditions: mouse, in vivo

Structure (SMILES): COc1cc(OC)c(Cl)c(NC(=O)N(C)c2cc(Nc3ccc(N4CCN(C(=O)C5CCN(c6ccc7c(c6)C(=O)N(C6CCC(=O)NC6=O)C7=O)CC5)CC4)cc3)ncn2)c1Cl (stereo not given)
- Activity (SNU-16): Active
- DC50 [1]: 11.8 nM
- Emax [2]: 80%
- Activity [3]: 77%
- Activity [4]: Active
- IC50 (NCI-H716): 3.2 nM
- half-life [5]: 58.2 min
- Activity [6]: Non-Toxic
- clearance [7]: 121 mL/min/kg
- bioavailability [8]: 13.1%
